HSF1 activator: increases HSF-1 driven luciferase reporter signal | NIH3T3-HGL HSF-1 luciferase reporter, MG132, 8 h; 100% = twice DMSO control signal | activation, % at 9 µM | actives 1.7% (n = 300,000) | AID 504408;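 active = mean replicate activation of at least 50% with a set share of replicates each reaching 50%; inconclusive = only one of those two conditions met; inactive = mean below 50% and too few replicates reaching it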
AI-2 QS modul: modulates the Vibrio harveyi AI-2 quorum sensing system; Vibrio harveyi JMH597 AI-2 luminescence/OD600 ratio, 9 h; stronger effect = lower value; strain lacks LuxN and CqsS sensors; 0 = neutral-control median; activity change, % at 7.5 µM; actives 0.4% (n = 300,000); AID 2094; in the data active = activity change below about -75%, passing the limit was not always enough; inconclusive = no clear call, values can overlap the other calls;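 also: luminescence divided by OD600 gain over 9 h not by final OD600 alone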
HSF1 inhib: HSF1 inhibition | NIH3T3-HGL HSE-luciferase, MG132-induced, luminescence 8 h; stronger effect = lower value | activity change, negative = inhibition, % at 7.5 µM (by protocol) | actives 0.77% (n = 300,000);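 active = more than half of replicate wells show activity change below -50%, luminescence cut by over half; inconclusive = some wells, but at most half, below -50%; inactive = no replicate well below -50%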;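 also: luciferase reports HSF-1 transcriptional activity via heat shock element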
PHOSPHO1 block: blocks human PHOSPHO1 phosphatase activity | Q8TCT1 | recombinant PHOSPHO1, absorbance phosphatase assay | inhibition, % at 13.3 µM | actives 1.1% (n = 290,000); in the data active = inhibition above about 60%
Target sequence (Q8TCT1 whole entry, looked up): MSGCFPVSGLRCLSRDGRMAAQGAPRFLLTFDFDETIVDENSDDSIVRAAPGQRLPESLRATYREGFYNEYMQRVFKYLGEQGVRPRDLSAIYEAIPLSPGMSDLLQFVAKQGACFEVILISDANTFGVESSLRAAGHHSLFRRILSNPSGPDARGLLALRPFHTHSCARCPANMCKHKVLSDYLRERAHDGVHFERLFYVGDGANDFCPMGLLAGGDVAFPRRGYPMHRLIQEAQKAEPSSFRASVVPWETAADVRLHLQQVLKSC
core dimer inh: HCV core protein dimerization inhibition | AID 1899 | TR-FRET GST/Flag-core106 dimerization, 1536-well | actives 0.33% (n = 300,000) | inhibition, % at 5 µM;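 active = inhibition above the mean of all tested compounds plus 3 SD, set per screening campaign, cut at about 45% in these data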
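System – GST-tagged and Flag-tagged HCV core protein residues 1-106 · Repeats – one well for each compound · Technique – TR-FRET 671 and 617 nm emission · Doses – one concentration, 5 µM, in 0.5% DMSO · Times – 4 h, 22.5 °C incubation · Also added – Eu donor and XL665 acceptor anti-tag antibodies · Measure – percent inhibition of core106 dimerization signal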
ALR H2O2 inh: human ALR oxidase inhibition via reduced H2O2. actives 3.8% (n = 290,000). inhibition, % (test concentration not listed). purified ALR, DTT oxidation, H2O2 HRP-luminol luminescence;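 active = mean replicate inhibition above about 79%, with every replicate also reaching it, limit read from the data; inconclusive = only one of the two criteria met; inactive = mean below limit and not every replicate reaching it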
Target sequence (P55789 whole entry, looked up): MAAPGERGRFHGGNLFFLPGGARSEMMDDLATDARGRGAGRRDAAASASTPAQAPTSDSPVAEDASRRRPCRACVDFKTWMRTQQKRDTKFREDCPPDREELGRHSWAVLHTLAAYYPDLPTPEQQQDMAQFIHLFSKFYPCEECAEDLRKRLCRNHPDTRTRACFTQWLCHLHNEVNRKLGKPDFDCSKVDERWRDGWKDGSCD
Each line names hits and unclear results; the compound was inactive in the other large screens; ! = not confirmed by another sample. The list is not random: actives were taken first. Their share in the collection is about 6.8%.

CCC1(CC)NC(=O)N(CC(=O)OCC(=O)Nc2sccc2C#N)C1=O	none
CCOc1cc(N2CCOCC2)c(OCC)cc1NC(=O)[C@H](C)N1C(=O)C2CC=CCC2C1=O (stereo partly specified)	PHOSPHO1 block 62.9
Nc1ccccc1N=Nc1ccccc1N	ALR H2O2 inh 87.5
CCCSc1nnc(NC(=O)CSc2sc3c(O)cc(=O)[nH]c3c2C#N)s1	ALR H2O2 inh inconclusive
N#CC(=C1CCCC1)c1nc(-c2ccccc2)cs1	HSF1 activator 86
CCCn1c(Cc2ccccc2)nnc1SC(C)C(=O)NC1CC1 (stereo unspecified)	none (no result: HSF1 activator, AI-2 QS modul, HSF1 inhib, PHOSPHO1 block, core dimer inh)
CCOc1ccc2nc(SCc3ccc(C(=O)OC)o3)[nH]c2c1	HSF1 activator inconclusive
CC1CN(S(=O)(=O)c2cccc(C(=O)NCCC3=CCCCC3)c2)CC(C)O1 (stereo unspecified)	none (no result: PHOSPHO1 block)
CNC(=S)Nc1ccc(C(N)=O)cc1	none
C=CCNc1nc(C(=O)OCC(=O)Nc2ccc(S(N)(=O)=O)cc2)cs1	ALR H2O2 inh 98 (no result: PHOSPHO1 block)
CC(C)CCN1C(=O)c2ccc(C(=O)Nc3cc(C(=O)O)cc(C(=O)O)c3)cc2C1=O	none (no result: core dimer inh)
Cc1ccsc1C(=O)NNC(=O)CCN1CCN(c2ccccc2)CC1	ALR H2O2 inh 94 (no result: PHOSPHO1 block)
CC(C)C(NC(=O)c1ccccc1F)C(=O)NCCc1ccccn1 (stereo unspecified)	none
O=C(CCl)NN=C(c1ccccc1)c1ccccc1	ALR H2O2 inh 94
O=C(NCc1ccccn1)c1nc(Cn2ccc([N+](=O)[O-])n2)no1	none
CCCCn1c(N)c(N(Cc2ccccc2OC)C(=O)c2ccc([N+](=O)[O-])s2)c(=O)[nH]c1=O	none (no result: PHOSPHO1 block)
OCCC1CN(Cc2cnn(-c3ccc(F)cc3)c2)CCN1Cc1ccsc1 (stereo unspecified)	PHOSPHO1 block 60
ClC1(Cl)CC1Cn1cnc2ccccc21 (stereo unspecified)	none
Cc1cccc(NC(NC(=O)c2ccccc2[N+](=O)[O-])C(Cl)(Cl)Cl)c1 (stereo unspecified)	none
CCOC(=O)/C(N=Nc1c(C)n(C)n(-c2ccccc2)c1=O)=C(\C)O	none
Cn1cccc1/C=C1\SC(=Nc2ccc(O)cc2)NC1=O	ALR H2O2 inh 99
CCn1nc(C(=O)OCC(=O)NC(C)C)c2ccccc2c1=O	HSF1 inhib inconclusive
CCOc1ccc(NC(c2ccccc2)P(=O)(OC)OC)cc1 (stereo unspecified)	ALR H2O2 inh 89
COc1cc(/C=N/Nc2cccc(C)c2)ccc1OC(=O)c1ccco1	none
COC(=O)CNC(=O)Cn1c(=O)n(Cc2ccc(F)cc2)c(=O)c2sccc21	none
Cc1ccc(NC(=O)Nc2cccs2)cc1	ALR H2O2 inh 98
Cc1ccc(CNS(=O)(=O)c2ccc3c(c2)NC(=O)CS3)cc1	none
Cc1nc2c(ccc3nc(NC(=O)C4CC4)sc32)s1	PHOSPHO1 block 62
Cc1csc(/C(=N/OC(=O)c2ccco2)C(N)=O)n1	ALR H2O2 inh 97 (no result: HSF1 activator, HSF1 inhib)
CCOC(=O)c1c(N2CCN(c3ccccc3)CC2)cc(C)nc1C	ALR H2O2 inh 97 (no result: core dimer inh)
Cc1ccc(C(=O)Nc2cccc(C(=O)O)c2)cc1	HSF1 inhib -71.7
COc1cccc(-n2c(N)c(-c3nc4ccccc4[nH]3)sc2=S)c1	HSF1 inhib -55.1
COC(=O)c1cn(NC(=O)c2cc([N+](=O)[O-])ccc2F)c(=O)c2ccccc12	ALR H2O2 inh 96
CCCc1nn2c(=O)cc(COc3ccc(NC(=O)c4ccco4)cc3)nc2s1	PHOSPHO1 block 63.6
CCC(C)c1c(O)nc(SCC(=O)N2CCCCCC2)[nH]c1=O (stereo unspecified)	ALR H2O2 inh 97
O=C(CNC(=O)c1ccco1)Nc1ccc2c(c1)OCCO2	HSF1 inhib -67 (no result: PHOSPHO1 block)
CC1CCCCC1NC(=O)c1nn(C)c2c1CS(=O)(=O)c1ccccc1-2 (stereo unspecified)	none (no result: AI-2 QS modul)
CCOc1ccc(-c2noc(CCCC(=O)NCC3CCCO3)n2)cc1OC (stereo unspecified)	none
COc1ccc(C(=O)c2ccc(OC)cc2OC)cc1	none
Cc1ccc(-n2nc3c(=O)n(CC(=O)NC(C)CCc4ccccc4)nc(C)c3c2C)cc1 (stereo unspecified)	none
CC1=CC(=Nc2c(C)n(C)n(-c3ccccc3)c2=O)C=CC1=O	none (no result: ALR H2O2 inh)
CNc1nnc(-c2ccc(N(C)C)cc2)s1	ALR H2O2 inh 100 (no result: HSF1 activator, AI-2 QS modul, HSF1 inhib)
Cc1ccc(Cl)cc1NC(=O)CNC(=O)N1CC(=O)Nc2ccccc21	PHOSPHO1 block 80
ClC(Cl)(Cl)c1nc2ccccc2n2nncc12	HSF1 activator 208
COc1ccc(N2CCN(CC(=O)NCc3ccccc3)CC2)cc1	none
CCOC(=O)N/N=C\c1ccc(C)s1	HSF1 inhib -79
NS(=O)(=O)c1ccc(NCc2ccccc2OCc2ccccc2F)cc1	none
C=CCSC1=N/C(=C/c2ccsc2)C(=O)N1c1ccccc1	none
CC(NC(=S)Nc1ccc(F)cc1)C(c1cccs1)N1CCOCC1 (stereo unspecified)	none (no result: ALR H2O2 inh)
CNc1nc(SCc2ccc(C)cc2)nc2c1CCCC2	none
C/C(CC(=O)Nc1ccc(N(C)C)cc1)=N\NC(=O)c1ccc(Cl)cc1	HSF1 activator 83
CCOC(=O)c1c(NC(=O)CN2C(=O)NC(C)(c3ccc(OC(F)F)cc3)C2=O)sc(C)c1C (stereo unspecified)	none (no result: ALR H2O2 inh)
Cc1ccc(S(=O)(=O)Nc2ccccc2N2CCOCC2)cc1	none
O=C(N/N=C/c1ccc([N+](=O)[O-])o1)c1ccc(O)cc1	AI-2 QS modul -128 (no result: ALR H2O2 inh)
Cc1ccc(NC(=O)CSc2nncc3ccccc23)cc1	ALR H2O2 inh 99.1
O=C(NC(=S)Nc1ccccc1[N+](=O)[O-])c1ccco1	ALR H2O2 inh 94.9
O=C(O)c1ccc(N/N=C/c2cccc(F)c2)cc1	AI-2 QS modul -78.7 (no result: ALR H2O2 inh)
Oc1cc(Nc2ccncc2)cc2cccnc12	none (no result: HSF1 activator, AI-2 QS modul, HSF1 inhib, PHOSPHO1 block, core dimer inh)
COc1ccccc1CNc1ccc(CNc2ncn[nH]2)cc1	ALR H2O2 inh 87.2
N#Cc1ccc(NC(=O)CSc2nc3[nH]c(=O)cc(O)c3s2)cc1	ALR H2O2 inh 99.5 (no result: HSF1 activator, AI-2 QS modul, HSF1 inhib, PHOSPHO1 block, core dimer inh)
